In ChEMBL document CHEMBL5696442, “Discovery of type II inhibitors of TGFβ-activated kinase 1 (TAK1) and mitogen-activated protein kinase kinase kinase kinase 2 (MAP4K2)” (J Med Chem, 2015):
Calls of active or inactive are those of the source. No cut-off for these calls is given here.

Legend:
[1] = target: T1, Aurora kinase A (Homo sapiens) (UniProt O14965); assay: Inhibition of AURKA (unknown origin) at 10 uM by Ambit Kinomescan binding assay
T1 sequence (whole entry): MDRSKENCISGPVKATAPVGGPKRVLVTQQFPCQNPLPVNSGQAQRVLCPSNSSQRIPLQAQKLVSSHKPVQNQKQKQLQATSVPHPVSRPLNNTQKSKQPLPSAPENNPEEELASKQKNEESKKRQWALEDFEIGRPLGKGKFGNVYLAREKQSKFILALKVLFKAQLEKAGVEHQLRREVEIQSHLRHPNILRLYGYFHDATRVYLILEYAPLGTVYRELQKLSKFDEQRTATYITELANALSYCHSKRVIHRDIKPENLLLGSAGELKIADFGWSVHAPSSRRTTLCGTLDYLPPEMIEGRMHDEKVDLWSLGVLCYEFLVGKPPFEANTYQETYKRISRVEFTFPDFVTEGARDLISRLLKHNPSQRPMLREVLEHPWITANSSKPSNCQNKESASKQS

[2] = target: Misshapen-like kinase 1 (Homo sapiens) (UniProt Q8N4C8); assay: Inhibition of ZC3/MINK Lys2 labeling site in human A-375 cells at 5 uM by KiNativ Profiling analysis relative to control; type: cell-based
Sequence of Misshapen-like kinase 1 (Homo sapiens) (Q8N4C8 whole entry, looked up): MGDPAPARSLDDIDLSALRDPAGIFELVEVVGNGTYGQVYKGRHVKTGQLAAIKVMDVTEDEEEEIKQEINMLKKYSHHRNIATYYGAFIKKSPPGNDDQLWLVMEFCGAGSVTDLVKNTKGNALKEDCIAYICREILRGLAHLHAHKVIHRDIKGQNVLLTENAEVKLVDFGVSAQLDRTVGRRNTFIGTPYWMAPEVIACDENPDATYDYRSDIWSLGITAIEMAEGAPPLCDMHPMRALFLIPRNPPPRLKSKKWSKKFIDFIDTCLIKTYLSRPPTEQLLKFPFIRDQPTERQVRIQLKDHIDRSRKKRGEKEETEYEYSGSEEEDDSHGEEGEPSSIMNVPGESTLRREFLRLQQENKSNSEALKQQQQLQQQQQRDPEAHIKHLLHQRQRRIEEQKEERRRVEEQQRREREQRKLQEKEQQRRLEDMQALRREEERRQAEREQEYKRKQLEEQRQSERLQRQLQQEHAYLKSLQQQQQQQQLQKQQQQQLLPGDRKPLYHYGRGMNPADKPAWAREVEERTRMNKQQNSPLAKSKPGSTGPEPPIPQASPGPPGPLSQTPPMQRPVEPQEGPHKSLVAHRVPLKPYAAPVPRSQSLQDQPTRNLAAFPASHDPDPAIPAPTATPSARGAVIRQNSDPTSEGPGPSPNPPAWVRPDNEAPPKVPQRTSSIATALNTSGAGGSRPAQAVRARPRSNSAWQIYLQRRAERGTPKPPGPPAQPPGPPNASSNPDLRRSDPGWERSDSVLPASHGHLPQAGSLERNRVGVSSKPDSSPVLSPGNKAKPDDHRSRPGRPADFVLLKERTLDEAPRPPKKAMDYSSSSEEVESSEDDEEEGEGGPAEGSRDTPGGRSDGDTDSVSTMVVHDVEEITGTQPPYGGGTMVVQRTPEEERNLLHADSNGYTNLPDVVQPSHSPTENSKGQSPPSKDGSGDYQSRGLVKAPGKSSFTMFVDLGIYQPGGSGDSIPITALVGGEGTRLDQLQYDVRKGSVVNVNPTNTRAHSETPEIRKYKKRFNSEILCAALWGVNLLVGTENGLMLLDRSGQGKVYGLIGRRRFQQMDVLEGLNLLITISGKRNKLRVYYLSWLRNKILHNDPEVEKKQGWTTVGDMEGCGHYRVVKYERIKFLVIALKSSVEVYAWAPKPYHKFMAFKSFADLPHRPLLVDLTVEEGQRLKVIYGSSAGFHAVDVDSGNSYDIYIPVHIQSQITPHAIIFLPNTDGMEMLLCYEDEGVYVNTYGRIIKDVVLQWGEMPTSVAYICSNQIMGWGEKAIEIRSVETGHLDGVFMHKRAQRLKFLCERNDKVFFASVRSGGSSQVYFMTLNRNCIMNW

[3] = target: DNA-dependent protein kinase catalytic subunit (Homo sapiens) (UniProt P78527); assay: Inhibition of PRKDC ATP labeling site harbouring KGGSWIQEINVAEKNWYPR in human Huh-7 cells at 1 uM by KiNativ Profiling analysis relative to control; type: cell-based
[4] = target: T2, Serine/threonine-protein kinase ULK3 (Homo sapiens) (UniProt Q6PHR2); assay: Inhibition of ULK3 (unknown origin) at 10 uM by Ambit Kinomescan binding assay relative to control; values are per cent of control
T2 sequence (whole entry): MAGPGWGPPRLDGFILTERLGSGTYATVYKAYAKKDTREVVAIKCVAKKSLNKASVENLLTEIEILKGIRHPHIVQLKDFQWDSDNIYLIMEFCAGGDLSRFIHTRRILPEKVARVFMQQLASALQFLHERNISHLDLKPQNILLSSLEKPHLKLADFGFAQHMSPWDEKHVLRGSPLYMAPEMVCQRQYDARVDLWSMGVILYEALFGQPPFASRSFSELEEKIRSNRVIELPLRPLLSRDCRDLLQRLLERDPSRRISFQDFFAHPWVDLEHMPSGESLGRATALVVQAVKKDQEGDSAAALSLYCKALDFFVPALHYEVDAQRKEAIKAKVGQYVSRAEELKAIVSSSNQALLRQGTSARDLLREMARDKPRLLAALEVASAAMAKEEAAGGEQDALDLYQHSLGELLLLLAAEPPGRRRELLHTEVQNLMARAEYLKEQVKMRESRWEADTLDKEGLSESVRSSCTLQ

[5] = target: Epidermal growth factor receptor (Homo sapiens) (UniProt P00533); assay: Inhibition of EGFR ACT labeling site in human Huh-7 cell lysate at 1 uM by KiNativ Profiling analysis relative to control; type: subcellular
Sequence of Epidermal growth factor receptor (Homo sapiens) (P00533 whole entry): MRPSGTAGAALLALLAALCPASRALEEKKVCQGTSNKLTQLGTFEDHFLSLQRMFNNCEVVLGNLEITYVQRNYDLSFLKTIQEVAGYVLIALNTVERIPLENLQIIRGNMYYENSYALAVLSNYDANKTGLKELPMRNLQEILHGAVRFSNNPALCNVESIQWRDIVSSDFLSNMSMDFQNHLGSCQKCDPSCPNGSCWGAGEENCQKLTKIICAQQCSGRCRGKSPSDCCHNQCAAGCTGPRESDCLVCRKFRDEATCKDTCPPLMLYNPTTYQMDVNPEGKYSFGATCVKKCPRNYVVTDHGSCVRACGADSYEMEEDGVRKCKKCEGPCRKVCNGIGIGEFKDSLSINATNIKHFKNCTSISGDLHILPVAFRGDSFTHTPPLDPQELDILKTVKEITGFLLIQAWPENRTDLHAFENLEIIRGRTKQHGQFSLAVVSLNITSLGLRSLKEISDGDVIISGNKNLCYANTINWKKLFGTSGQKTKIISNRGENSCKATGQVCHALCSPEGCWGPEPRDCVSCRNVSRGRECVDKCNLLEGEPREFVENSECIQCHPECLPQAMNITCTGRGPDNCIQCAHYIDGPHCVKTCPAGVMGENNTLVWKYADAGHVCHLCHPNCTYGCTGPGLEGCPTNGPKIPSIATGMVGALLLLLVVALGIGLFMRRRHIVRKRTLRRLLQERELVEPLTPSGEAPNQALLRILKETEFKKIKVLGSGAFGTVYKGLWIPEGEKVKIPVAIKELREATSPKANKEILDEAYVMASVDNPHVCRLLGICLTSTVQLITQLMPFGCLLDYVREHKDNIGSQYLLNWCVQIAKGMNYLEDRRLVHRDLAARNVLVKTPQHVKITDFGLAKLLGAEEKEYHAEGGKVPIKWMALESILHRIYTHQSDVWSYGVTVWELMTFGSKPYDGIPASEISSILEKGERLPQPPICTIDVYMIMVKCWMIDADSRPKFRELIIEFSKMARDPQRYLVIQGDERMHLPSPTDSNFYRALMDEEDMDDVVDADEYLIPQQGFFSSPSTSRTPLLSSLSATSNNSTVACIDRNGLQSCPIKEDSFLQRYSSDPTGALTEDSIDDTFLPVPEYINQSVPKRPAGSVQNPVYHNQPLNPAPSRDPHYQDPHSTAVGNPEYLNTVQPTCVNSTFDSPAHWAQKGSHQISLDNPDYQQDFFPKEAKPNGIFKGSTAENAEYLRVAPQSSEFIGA

[6] = target: Focal adhesion kinase 1 (Homo sapiens) (UniProt Q05397); assay: Inhibition of FAK ACT labeling site in human Huh-7 cell lysate at 1 uM by KiNativ Profiling analysis relative to control; type: subcellular
Sequence of Focal adhesion kinase 1 (Homo sapiens) (Q05397 2-1052 limits assumed): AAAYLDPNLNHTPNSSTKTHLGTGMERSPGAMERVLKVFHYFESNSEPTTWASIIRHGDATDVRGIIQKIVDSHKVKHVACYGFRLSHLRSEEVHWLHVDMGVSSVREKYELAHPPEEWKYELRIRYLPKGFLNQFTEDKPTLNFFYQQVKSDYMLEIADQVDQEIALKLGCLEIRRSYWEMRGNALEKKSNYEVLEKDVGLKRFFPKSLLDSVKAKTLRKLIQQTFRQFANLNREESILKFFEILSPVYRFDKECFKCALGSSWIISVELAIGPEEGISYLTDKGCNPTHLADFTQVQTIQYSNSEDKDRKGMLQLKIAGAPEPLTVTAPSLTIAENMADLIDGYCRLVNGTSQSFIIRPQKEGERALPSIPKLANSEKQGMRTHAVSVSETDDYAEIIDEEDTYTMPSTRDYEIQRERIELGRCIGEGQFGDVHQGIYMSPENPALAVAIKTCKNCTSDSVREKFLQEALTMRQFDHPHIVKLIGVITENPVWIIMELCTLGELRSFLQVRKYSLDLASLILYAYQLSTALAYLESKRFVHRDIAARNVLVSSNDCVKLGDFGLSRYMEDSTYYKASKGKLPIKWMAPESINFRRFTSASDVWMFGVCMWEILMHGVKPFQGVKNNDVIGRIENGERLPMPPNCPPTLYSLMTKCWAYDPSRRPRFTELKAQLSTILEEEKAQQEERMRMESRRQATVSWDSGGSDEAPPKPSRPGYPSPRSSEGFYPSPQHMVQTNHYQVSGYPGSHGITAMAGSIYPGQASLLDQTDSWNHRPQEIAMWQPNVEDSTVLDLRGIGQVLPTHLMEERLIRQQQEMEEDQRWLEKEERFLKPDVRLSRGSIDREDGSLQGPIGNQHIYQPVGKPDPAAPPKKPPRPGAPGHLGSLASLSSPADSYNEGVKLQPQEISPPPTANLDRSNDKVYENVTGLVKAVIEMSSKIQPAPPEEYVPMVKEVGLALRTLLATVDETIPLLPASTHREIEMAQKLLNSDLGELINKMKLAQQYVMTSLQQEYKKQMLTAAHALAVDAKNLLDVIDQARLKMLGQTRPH

[7] = target: T3, Dual specificity mitogen-activated protein kinase kinase 7 (Homo sapiens) (UniProt O14733); assay: Inhibition of MAP2K7 Lys2 labeling site in human Huh-7 cell lysate at 1 uM by KiNativ Profiling analysis relative to control; type: subcellular
T3 sequence (whole entry): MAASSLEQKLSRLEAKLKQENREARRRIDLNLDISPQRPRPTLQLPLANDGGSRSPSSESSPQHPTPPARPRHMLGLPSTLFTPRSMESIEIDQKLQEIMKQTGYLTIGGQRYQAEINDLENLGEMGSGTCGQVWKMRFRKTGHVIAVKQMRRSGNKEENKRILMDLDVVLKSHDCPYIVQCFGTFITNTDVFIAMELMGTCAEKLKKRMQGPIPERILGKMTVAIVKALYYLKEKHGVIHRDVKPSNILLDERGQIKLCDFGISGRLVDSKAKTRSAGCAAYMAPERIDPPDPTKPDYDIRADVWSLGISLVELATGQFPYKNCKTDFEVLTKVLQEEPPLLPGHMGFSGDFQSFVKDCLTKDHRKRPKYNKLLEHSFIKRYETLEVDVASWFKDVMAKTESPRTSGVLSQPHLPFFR

[8] = target: T4, Phosphatidylinositol 5-phosphate 4-kinase type-2 beta (Homo sapiens) (UniProt P78356); assay: Inhibition of PIP4K2B ATP labeling site harbouring AKDLPTFKDNDFLNEGQK in human Huh-7 cell lysate at 1 uM by KiNativ Profiling analysis relative to control; type: subcellular
T4 sequence (whole entry): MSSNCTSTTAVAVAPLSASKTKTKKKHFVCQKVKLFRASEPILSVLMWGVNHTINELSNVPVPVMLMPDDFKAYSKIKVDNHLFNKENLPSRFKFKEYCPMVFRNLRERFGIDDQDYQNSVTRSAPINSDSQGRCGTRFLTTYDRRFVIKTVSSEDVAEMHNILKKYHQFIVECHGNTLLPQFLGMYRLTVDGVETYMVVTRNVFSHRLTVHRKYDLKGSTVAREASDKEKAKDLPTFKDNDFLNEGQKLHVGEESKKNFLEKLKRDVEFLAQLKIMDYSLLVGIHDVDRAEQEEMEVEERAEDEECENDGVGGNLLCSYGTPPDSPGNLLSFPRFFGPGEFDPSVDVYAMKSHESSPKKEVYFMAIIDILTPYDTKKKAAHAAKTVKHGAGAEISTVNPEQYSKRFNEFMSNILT

[9] = target: Mitogen-activated protein kinase 10 (Homo sapiens, UniProt P53779); assay: Inhibition of JNK3 Lys2 labeling site in human Huh-7 cells at 1 uM by KiNativ Profiling analysis relative to control; type: cell-based
Sequence of Mitogen-activated protein kinase 10 (P53779 whole entry): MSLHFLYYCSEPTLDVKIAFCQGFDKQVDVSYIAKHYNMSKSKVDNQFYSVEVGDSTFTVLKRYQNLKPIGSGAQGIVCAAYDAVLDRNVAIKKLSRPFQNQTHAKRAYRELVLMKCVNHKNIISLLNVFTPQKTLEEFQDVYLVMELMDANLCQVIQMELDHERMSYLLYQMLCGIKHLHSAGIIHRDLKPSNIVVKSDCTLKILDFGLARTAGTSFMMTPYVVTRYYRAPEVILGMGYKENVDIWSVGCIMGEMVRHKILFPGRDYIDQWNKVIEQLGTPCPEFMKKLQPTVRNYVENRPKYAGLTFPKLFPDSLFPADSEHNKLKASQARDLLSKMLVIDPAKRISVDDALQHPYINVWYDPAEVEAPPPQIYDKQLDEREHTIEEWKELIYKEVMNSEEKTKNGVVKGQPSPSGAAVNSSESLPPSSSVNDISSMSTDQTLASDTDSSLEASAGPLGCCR

[10] = target: Focal adhesion kinase 1 (Homo sapiens) (UniProt Q05397); assay: Inhibition of FAK (unknown origin) at 1 uM by Ambit Kinomescan binding assay relative to control
Procedure, shortened: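 In vitro ATP-site competition binding assay against a panel of over 420 kinases (KinomeScan), with compound tested at 10 or 1 μM.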

[11] = tested on: Mast/stem cell growth factor receptor Kit (Homo sapiens), P10721 [A829P]; assay: Inhibition of KIT A829P mutant (unknown origin) at 1 uM by Ambit Kinomescan binding assay relative to control; values are per cent of control
Sequence of Mast/stem cell growth factor receptor Kit (Homo sapiens), P10721 [A829P] (P10721 whole entry A829P): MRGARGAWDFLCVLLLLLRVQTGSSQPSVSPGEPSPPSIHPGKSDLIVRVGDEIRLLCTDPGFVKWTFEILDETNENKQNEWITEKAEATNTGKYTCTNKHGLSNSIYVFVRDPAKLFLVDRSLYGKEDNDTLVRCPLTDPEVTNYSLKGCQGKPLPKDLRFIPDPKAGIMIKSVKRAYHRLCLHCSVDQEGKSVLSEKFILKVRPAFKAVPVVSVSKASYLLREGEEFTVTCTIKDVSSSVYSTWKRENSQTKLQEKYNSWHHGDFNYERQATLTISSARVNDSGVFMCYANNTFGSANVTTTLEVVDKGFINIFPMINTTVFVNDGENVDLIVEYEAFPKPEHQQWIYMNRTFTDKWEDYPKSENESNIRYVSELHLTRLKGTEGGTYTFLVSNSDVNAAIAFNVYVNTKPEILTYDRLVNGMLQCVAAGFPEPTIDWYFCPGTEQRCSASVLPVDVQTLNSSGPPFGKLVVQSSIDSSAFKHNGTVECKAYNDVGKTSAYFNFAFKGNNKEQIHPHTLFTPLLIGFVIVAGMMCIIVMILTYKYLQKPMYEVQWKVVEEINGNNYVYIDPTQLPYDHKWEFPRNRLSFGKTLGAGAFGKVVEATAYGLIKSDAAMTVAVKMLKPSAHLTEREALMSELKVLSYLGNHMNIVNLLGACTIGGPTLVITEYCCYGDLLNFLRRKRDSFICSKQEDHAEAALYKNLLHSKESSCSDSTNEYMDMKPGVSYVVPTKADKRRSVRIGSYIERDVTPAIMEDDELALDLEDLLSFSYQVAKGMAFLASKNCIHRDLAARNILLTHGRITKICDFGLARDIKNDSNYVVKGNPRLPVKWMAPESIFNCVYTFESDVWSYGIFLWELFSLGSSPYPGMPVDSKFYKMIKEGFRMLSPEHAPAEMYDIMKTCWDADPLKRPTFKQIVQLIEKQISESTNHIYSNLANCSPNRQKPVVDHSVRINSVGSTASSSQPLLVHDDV

CCN1CCN(Cc2ccc(NC(=O)c3ccc(C)c(Oc4ccnc5[nH]ccc45)c3)cc2C(F)(F)F)CC1
inhibition [1]: inactive
inhibition [2]: 92.7%
inhibition [3]: 30.8%
residual activity [4]: 0.1%

CNc1cc(Oc2cc(C(=O)Nc3cc(N4CCN(C)CC4)cc(C(F)(F)F)c3)ccc2C)ncn1
inhibition [5]: -3.2%
inhibition [6]: 16%
inhibition [7]: 2.7%
inhibition [8]: -5.5%
inhibition [9]: 14.5%

CCN1CCN(Cc2ccc(NC(=O)c3ccc(C)c(/C=C/c4cnc5[nH]ccc5c4OC)c3)cc2C(F)(F)F)CC1
inhibition [10]: 84%
residual activity [11]: 8%
